Experimental findings from ChEMBL document CHEMBL3627667, “Novel halogenated 3-deazapurine, 7-deazapurine and alkylated 9-deazapurine derivatives of L-ascorbic or imino-L-ascorbic acid: Synthesis, antitumour and antiviral activity evaluations” (Eur J Med Chem, 2015) are described below.

One may read the IC50 as the concentration needed to halve the response being measured. As usually defined, the EC50 is the concentration giving half of the maximal effect. Usually CC50 stands for the concentration at which the toxic effect on the cells reaches its halfway point.

Series [1] can be described thus: Antiproliferative activity against human CEM/0 cells incubated for 72 hrs by MTT assay. It is filed as functional, cell-based, CCRF-CEM. The method in brief: (§1)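 Cells seeded at 5000 per well on day 0. Test agents added in five 10-fold dilutions (0.01–100 μM) for a further 72 h, with DMSO ≤0.1% as solvent control. Growth was read by MTT and absorbance converted to percentage growth against untreated cells on the same plate. IC50 came from linear regression on dose–response curves. Quadruplicate points, three independent experiments.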
In general terms: Tetrazolium assays rely on reduction of a dye to a coloured formazan, in cell work by metabolically active cells.

The next series relates to HepG2. Briefly: Antiproliferative activity against human HepG2 cells incubated for 72 hrs by MTT assay. Format: functional, cell-based. Particulars: Homo sapiens, HepG2, 72 h. The method, boiled down: as §1
In series [2] the test system is Mammalian orthoreovirus 1. Briefly: Antiviral activity against Reovirus 1 expressed in African green monkey Vero cells assessed as reduction in cytopathogenicity. The note with it: Mammalian orthoreovirus 1, Vero. Format: functional, cell-based. The method in brief: (§2)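 Confluent Vero monolayers were inoculated with 100 CCID50 of virus in the presence of 5-fold serial compound dilutions. Cytopathicity was scored once it was complete in untreated infected controls. EC50 is the concentration giving 50% reduction of virus-induced cytopathogenicity.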
(In general: Damage to the host cells serves as the signal in cytopathic effect assays.)

For a further series, the system named is Human respirovirus 3. In words: Antiviral activity against Parainfluenza virus 3 expressed in African green monkey Vero cells assessed as reduction in cytopathogenicity. Format: functional, organism-based. Particulars: Human respirovirus 3, Vero. The method in brief:
as §2

Series [3] can be described thus: Cytotoxicity against African green monkey Vero cells assessed as alteration in cell morphology by microscopy. It is filed as cell-based. Particulars: chlorocebus sabaeus. The method in brief:
(§3)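 MCC is the compound concentration causing a microscopically visible alteration of cell morphology in the cultures used for the antiviral assays.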

In the next series the test system is Sindbis virus. In words: Antiviral activity against Sindbis virus expressed in African green monkey Vero cells assessed as reduction in cytopathogenicity. Format: functional, organism-based. The method in brief:
as §2

In another series the test system is Coxsackievirus B4. Briefly: Antiviral activity against Coxsackievirus B4 expressed in African green monkey Vero cells assessed as reduction in cytopathogenicity. Particulars: Enterovirus B. It is filed as functional, organism-based. The method in brief: as §2
For a further series, the system named is HeLa. Briefly: Antiproliferative activity against human HeLa cells incubated for 72 hrs by MTT assay. The note with it: Homo sapiens, HeLa, 72 h. Format: functional, cell-based. The method in brief:
as §1

Series [4] is described as follows: Antiproliferative activity against human MIAPaCa2 cells incubated for 72 hrs by MTT assay. Format: functional, cell-based, MIA PaCa-2. The note with it: Homo sapiens, MIA PaCa-2, 72 h. The method, boiled down:
as §1

The next series has as its system SW-620. In words: Antiproliferative activity against human SW620 cells incubated for 72 hrs by MTT assay. It is filed as functional, cell-based. The method in brief: as §1
A short description of series [5]: Antiproliferative activity against mouse L1210/0 cells incubated for 72 hrs by MTT assay. Format: functional, cell-based. The note with it: Mus musculus, L1210/0, 72 h. The method in brief: as §1
Series [6] concerns Human betaherpesvirus 5. Briefly: Antiviral activity against Human cytomegalovirus AD169 expressed in HEL cells assessed as reduction in plaque formation incubated for 7 days by Giemsa stain based microscopy. Particulars: Human betaherpesvirus 5, AD169, HEL, 168 h. It is filed as functional, organism-based. The method, boiled down: (§4)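 Confluent HEL fibroblasts were infected at 100 PFU per well. After 2 h, residual virus was removed and compound-containing medium added, in duplicate. After 7 days at 37 °C, cells were ethanol-fixed, Giemsa-stained and examined microscopically. EC50 was read from graphic plots of % cytopathogenicity versus concentration.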

The subject of a further series is HEL. In words: Cytotoxicity against human HEL cells assessed as cell growth reduction incubated for 3 days. It is filed as cell-based. The note with it: 72 h. The method in brief: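 HEL cells were seeded at 5 × 10^3 per well and allowed to proliferate for 24 h before compound-containing medium was added. After 3 days at 37 °C, cells were counted with a Coulter counter. CC50 (50% reduction of proliferation versus untreated controls) was estimated from graphic plots.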

In series [7] the test system is Human betaherpesvirus 5. Briefly: Antiviral activity against Human cytomegalovirus Davis expressed in HEL cells assessed as reduction in plaque formation incubated for 7 days by Giemsa stain based microscopy. Format: functional, organism-based. Particulars: Human betaherpesvirus 5, Davis, 168 h. The method, boiled down:
as §4

The nature of series [8]: Cytotoxicity against human HEL cells assessed as alteration in cell morphology incubated for 3 days by microscopy. Format: cell-based. The method, boiled down:
as §3

For the compound `COc1nc(OC)c2c(ccn2CCC2(O)NC(=O)C(OCc3ccccc3)=C2OCc2ccccc2)n1` (configuration not stated), the IC50 in series [1] (Homo sapiens, CCRF-CEM, 72 h) is 87 µM; in the series on HepG2, above 100 µM.
As to `NC(=O)c1ncn([C@@H]2O[C@H](CO)[C@@H](O)[C@H]2O)n1` [RIBAVIRIN], the EC50 in series [2] was above 250 µM; with Human respirovirus 3 it was 73.5 µM; in the series with Sindbis virus, above 250 µM; in the series with Coxsackievirus B4, above 250 µM. Also, in series [3], the MCC is above 250 µM.
On to `O=C1NC(O)(CCn2cnc3ccnc(Cl)c32)C(OCc2ccccc2)=C1OCc1ccccc1` (configuration not stated), for which the IC50 in the series with HeLa is 21 µM; in series [4], 60 µM; with HepG2 it was above 100 µM; in the series on SW-620 (Homo sapiens, SW-620, 72 h), above 100 µM.
Take `COc1nc(OC)c2c(ccn2C/C=C2\OC(=O)C(OCc3ccccc3)=C2OCc2ccccc2)n1` (mixture of isomers): the IC50 in series [1] (Homo sapiens, CCRF-CEM, 72 h) was 4.1 µM; in [5] it was 4.7 µM; in the series with HeLa it was 12 µM; in series [4] it was 33.9 µM; in the series with HepG2 it was above 100 µM; in the series on SW-620 (Homo sapiens, SW-620, 72 h), 47.1 µM. Besides, the EC50 in the series with Human betaherpesvirus 5 [6] was 4.99 µM; with Human betaherpesvirus 5 [7], 1.99 µM. Besides, in the series on HEL, the CC50 stood at 36.6 µM. The MCC at 72 h in series [8] is at least 20 µM.
For the compound `O=C1O/C(=C\Cn2cnc3c(Cl)c(F)nc(F)c32)C(O)=C1O` (mixture of isomers), the IC50 is above 100 µM in the series on HeLa; above 100 µM in series [4]; above 100 µM in the series with HepG2; above 100 µM in the series on SW-620 (Homo sapiens, SW-620, 72 h).
Regarding `O=C1O/C(=C\Cn2cnc3ccnc(Cl)c32)C(OCc2ccccc2)=C1OCc1ccccc1` (mixture of isomers), the IC50 in the series on HeLa was above 100 µM; in series [4], above 100 µM; with HepG2, above 100 µM; in the series on SW-620 (Homo sapiens, SW-620, 72 h), above 100 µM.
Take `Nc1nc(O)c2ncn(COC(CO)CO)c2n1` [GANCICLOVIR]: the concentration for a half-maximal effect (EC50) in the series on Human betaherpesvirus 5 [6] worked out at 6.12 µM; with Human betaherpesvirus 5 [7] it was 4.72 µM. Besides, in the series on HEL, the CC50 was 328 µM. For the same compound, the MCC at 72 h in series [8] was above 350 µM.
Regarding `O=C1NC(O)(CCn2cnc3ccn(CCC4(O)NC(=O)C(OCc5ccccc5)=C4OCc4ccccc4)c3c2=O)C(OCc2ccccc2)=C1OCc1ccccc1` (stereo in doubt; 18), the concentration for half-maximal inhibition (IC50) was 15 µM in [1] (ccrf-cem); 4.4 µM in [5]; 17 µM with HeLa; 5.7 µM in series [4]; above 100 µM with HepG2; 69.9 µM with SW-620 (sw-620).
For the compound `O=C1NC(O)(/C=C\n2cc(I)c3c(Cl)ncnc32)C(OCc2ccccc2)=C1OCc1ccccc1` (configuration not stated), the IC50 in series [1] (Homo sapiens, CCRF-CEM, 72 h) was above 250 µM; in [5], above 250 µM; in the series on HeLa it was above 250 µM; in series [4] it was 22.6 µM; with HepG2 it was 32.4 µM; with SW-620 (Homo sapiens, SW-620, 72 h), 46.9 µM.
On to `O=C1O/C(=C\Cn2cc(I)c3c(Cl)ncnc32)C(OCc2ccccc2)=C1OCc1ccccc1` (mixture of isomers), for which the IC50 in series [1] (Homo sapiens, CCRF-CEM, 72 h) was above 250 µM; in [5] it was 128 µM; with HeLa it was 65 µM; in [4], 33.3 µM; with HepG2, above 100 µM; in the series on SW-620 (Homo sapiens, SW-620, 72 h) it was above 100 µM.
In the case of `O=C1NC(O)(CCn2cnc3cc[nH]c3c2=O)C(OCc2ccccc2)=C1OCc1ccccc1` (configuration not stated), the IC50 in [1] (Homo sapiens, CCRF-CEM, 72 h) is 87 µM; in series [5], 107 µM; with HeLa, 92 µM; in series [4], 36.6 µM; in the series with HepG2 it was above 100 µM; with SW-620 (Homo sapiens, SW-620, 72 h), 90.7 µM.
